In ChEMBL document CHEMBL3877244, “Synthesis and biological evaluation of new aryl-alkyl(alkenyl)-4-benzylpiperidines, novel Sigma Receptor (SR) modulators, as potential anticancer-agents” (Eur J Med Chem, 2016):
Active and inactive are the calls of the source. The calls are words filed in the database; no cut-off is given here.

Tests used:
[1] = Cytotoxicity against human Paca3 cells assessed as decrease in cell viability using complete medium after 24 hrs by MTS assay; type: functional, cell-based; details: Paca3, 24 h
In short: (§1)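 Cells in exponential growth, 3×10^3 per well, in medium with 10% FCS. Capan-2, PaCa3, MDA-MB 231, SUM 159 and PC3 were grown in DMEM/Ham's F12 with glutamine 2 mM and insulin 10 µg/ml. U87 was grown in EMEM and LNCaP in RPMI, each with glutamine. Compound 0.1–100 µM, continuous exposure (24 h; 48 h for the 48 h lines). MTS, OD 490 nm. IC50 read graphically. Three independent experiments in octuplicate.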

[2] = Cytotoxicity against human SUM159 cells assessed as reduction in cell viability after 24 hrs in presence of 10% fetal calf serum by MTS assay; type: functional, cell-based; details: SUM-159-PT; in short: as §1
[3] = Cytotoxicity against human LNCAP cells assessed as reduction in cell viability after 24 hrs in presence of 10% fetal calf serum by MTS assay; type: functional, cell-based; in short: as §1
[4] = Cytotoxicity against human PC3 cells assessed as reduction in cell viability after 24 hrs in presence of 10% fetal calf serum by MTS assay; type: functional, cell-based; details: PC-3, 24 h; in short: as §1
[5] = Cytotoxicity against human LNCAP cells assessed as reduction in cell viability after 24 hrs in absence of 10% fetal calf serum by MTS assay; type: functional, cell-based
In short: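 Cells starved 24 h in low-glucose medium without FCS, then treated 24 h with compound in serum-free conditions. MTS read-out, OD 490 nm, expressed as percent of untreated control. IC50 read graphically from the dose-response plot. Three independent experiments in octuplicate.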

[6] = Induction of apoptosis in human Paca3 cells assessed as early apoptotic cells in presence of 10% fetal calf serum at 25 uM after 24 hrs by annexin V-FITC/propidium iodide staining-based flow cytometry (reference value: 5.6 +/- 0.3%); type: functional
[7] = Cytotoxicity against human Paca3 cells assessed as reduction in cell viability after 48 hrs in presence of 10% fetal calf serum by MTS assay; type: functional, cell-based; details: Paca3, 48 h; in short: as §1
[8] = test system: SUM-159-PT; experiment: Cytotoxicity against human SUM159 cells assessed as reduction in cell viability after 48 hrs in presence of 10% fetal calf serum by MTS assay; type: functional, cell-based; in short: as §1
[9] = Induction of apoptosis in human Paca3 cells assessed as necrotic cells in presence of 10% fetal calf serum at 25 uM after 24 hrs by annexin V-FITC/propidium iodide staining-based flow cytometry (reference value: 0.6 +/- 0.4%); type: functional
[10] = Induction of apoptosis in human Paca3 cells assessed as viable cells in presence of 10% fetal calf serum at 25 uM after 24 hrs by annexin V-FITC/propidium iodide staining-based flow cytometry (reference value: 89.9 +/- 0.1%); type: functional

For `C/C(=C\CN1CCC(Cc2ccccc2)CC1)c1ccc2ccccc2c1`, the IC50 [1] was 49.8 µM, the IC50 [2] was 58.3 µM and the IC50 [3] was 61.1 µM. It also gave an IC50 [4] of 50.6 µM, an IC50 [5] of 9.58 µM and an Activity [6] of 43.1%. For the same compound, the IC50 [7] was 28.7 µM, the Activity [8] was “Active” and the Activity [9] was 0.4%. For the same compound, the Activity [10] was 22.4%.
